From ChEMBL document CHEMBL4376862, “Synthesis and evaluation of novel chlorophyll a derivatives as potent photosensitizers for photodynamic therapy” (Eur J Med Chem, 2020)

Assays:
[1] = Therapeutic index, ratio of TC50 for human A549 cells under dark to IC50 for human A549 cells irradiated with 1 J/cm2 of 650 nanometer laser light; type: toxicity, cell-based; conditions: read-out: TI
Summary of the method: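 A549 cells (F-12K, 10% FBS, 37 °C, 5% CO2) seeded 24 h, then exposed to 0–10 photosensitizer for 24 h. Dark arm: MTT 48 h later. Light arm: 650 nm laser, 1 J/cm2 (25 mW/cm2, 40 s), then MTT. A570 viability relative to control, triplicate. Ratio = dark TC50 / irradiated IC50.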

[2] = Octanol/water partition coefficient, logP of compound by shake flask method; type: physicochemical
Summary of the method: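 Shake-flask method: equilibrium concentrations in octanol and water measured by UV-vis absorbance; log P taken as log of octanol/water concentration ratio (mg/L).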

[3] = Absorption property of compound in DMSO assessed as strong absorption wavelength at 1 x 10^-3 M by UV-spectra analysis; type: physicochemical; conditions: 1000 µM
Summary of the method: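 Stocks 1 mM in DMSO; spectra run over […] range (units as printed), 300–800 nm in 1 nm steps, room temperature, quartz cuvettes, UV-vis spectrophotometer.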

[4] = Emission property of a compound in DMSO assessed as red shift at 5 uM on excitation with light at 410 to 415 nm by 3D fluorescence spectra analysis; type: physicochemical
Summary of the method: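 Stock 1 mM in DMSO, measured at […] (so in the source); excitation scanned 350–640 nm, emission 600–750 nm, 1 nm steps, room temperature, quartz cuvettes; 3D fluorescence matrix spectra recorded.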

[5] = Induction of ROS generation in DMF solution assessed as slope of the photodegradation rate of DPBF at 2 uM followed by irradiation measured every 10 secs by spectrophotometric analysis; type: functional
[6] = Drug uptake in human A549 cells incubated upto 24 hrs by fluorescence spectrophotometer analysis; type: ADME, cell-based; conditions: a549, 24 h
Summary of the method: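 A549 cells (F-12K, 10% FBS, 37 °C, 5% CO2) grown in 24 wells and exposed to photosensitizer for 0.5, 1, 2, 4, 8, 12 or 24 h; cells harvested by digestion, fluorescence read on a spectrophotometer.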

[7] = Dark toxicity in human A549 cells assessed as reduction in cell viability incubated under dark for 24 hrs measured after 48 hrs by MTT assay; type: cell-based; conditions: read-out: TC50
Summary of the method: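 A549 cells seeded at 5×10^4 cells/100 µL per well for 24 h, treated in the dark with […] (so in the source) for 24 h; MTT added 4 h, absorbance 570 nm, 48 h later; viability as OD treated/OD control; triplicate, mean ± SD.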

A549 [8] = experiment: Phototoxicity against human A549 cells assessed as reduction in cell proliferation irradiated with 1 J/cm2 of 650 nanometer laser light preincubated for 24 hrs measured after 48 hrs by MTT assay; type: functional, cell-based; conditions: A549, light or radiation study
Summary of the method: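 A549 cells seeded 5×10^4 cells/100 µL per well, given […] for 24 h, then 650 nm semiconductor laser at 1 J/cm2 (25 mW/cm2, 40 s); MTT 4 h, absorbance 570 nm; viability vs control; triplicate, mean ± SD.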

A549 [9] = experiment: Photodynamic antitumor activity against human A549 cells xenografted in BALB/c nude mouse assessed as decrease in tumor weight at 0.3 mg/kg, iv followed by laser light irradiation at 120 J/cm2 measured after 14 days; type: functional
Summary of the method: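 Male BALB/c nude mice (5–6 weeks, 14–16 g) given 2×10^6 A549 cells s.c. in 0.2 mL PBS; at 6–7 mm tumors randomized into ten groups; drug via tail vein, 650 nm diode laser 120 J/cm2 at 180 mW/cm2 24 h later; caliper volume a×b²/2, followed 14 days.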

[10] = Induction of ROS generation in DMF solution assessed as ROS quantum yield at 2 uM followed by irradiation measured every 10 secs by spectrophotometric analysis; type: functional
Mus musculus [11] = experiment: Phototoxicity in ICR mouse assessed as change in auricles 0.45 mg/kg, iv in presence of 10 mW/cm2 light irradiation for 10 mins upto 7 days measured after 1day of light irradiation by H and E staining based microscopic analysis; type: organism-based; conditions: in vivo
Mus musculus [12] = experiment: Phototoxicity in ICR mouse assessed as ear weight at 0.45 mg/kg, iv followed by 10 mW/cm2 light irradiation for 10 mins at 7 days after drug challenge measured after 1 day of light irradiation (13.2 +/- 1.6 mg); type: organism-based; conditions: in vivo
Mus musculus [13] = experiment: Phototoxicity in ICR mouse assessed as ear weight at 0.45 mg/kg, iv followed by 10 mW/cm2 light irradiation for 10 mins at 5 days after drug challenge measured after 1 day of light irradiation (reference value: 12.9 +/- 1.4 mg); type: organism-based; conditions: in vivo
Mus musculus [14] = experiment: Phototoxicity in ICR mouse assessed as ear weight at 0.45 mg/kg, iv followed by 10 mW/cm2 light irradiation for 10 mins at 3 days after drug challenge measured after 1 day of light irradiation (reference value: 12.8 +/- 1.5 mg); type: organism-based; conditions: in vivo
Mus musculus [15] = experiment: Phototoxicity in ICR mouse assessed as ear weight at 0.45 mg/kg, iv followed by 10 mW/cm2 light irradiation for 10 mins at 1 day after drug challenge measured after 1 day of light irradiation (reference value: 12.6 +/- 1.2 mg); type: organism-based; conditions: in vivo
Mus musculus [16] = experiment: Phototoxicity in ICR mouse assessed as change in exposed neck skin 0.45 mg/kg, iv in presence of 10 mW/cm2 light irradiation for 10 mins upto 7 days measured after 1day of light irradiation by H and E staining based microscopic analysis; type: organism-based; conditions: in vivo
Cavia porcellus [17] = experiment: Phototoxicity in guinea pig assessed as change in left ear weight 4.5 mg/kg, iv followed by 10 mW/cm2 light irradiation for 10 mins measured after 1 day of light irradiation (reference value: 39.2 +/- 1.8 mg); type: organism-based; conditions: in vivo
Cavia porcellus [18] = experiment: Phototoxicity in guinea pig assessed as change in right ear weight 4.5 mg/kg, iv followed by 10 mW/cm2 light irradiation for 10 mins measured after 1 day of light irradiation (reference value: 40.4 +/- 2.4 mg); type: organism-based; conditions: in vivo
Cavia porcellus [19] = experiment: Phototoxicity in guinea pig assessed as change in back skin weight 4.5 mg/kg, iv followed by 10 mW/cm2 light irradiation for 10 mins measured after 1day of light irradiation (reference value: 72.4 +/- 3.1 mg); type: organism-based; conditions: in vivo, 24 h

| Compound | selectivity ratio [1] | logP [2] | Activity [3] | Activity [4] | K [5] | Drug uptake [6] | CC50 at 24 h [7] | IC50 (A549 [8]) | Activity (A549 [9]) | Ratio [10] | Activity (Mus musculus [11]) | Activity (Mus musculus [12]) | Activity (Mus musculus [13]) | Activity (Mus musculus [14]) | Activity (Mus musculus [15]) | Activity (Mus musculus [16]) | Activity (Cavia porcellus [17]) | Activity (Cavia porcellus [18]) | Activity (Cavia porcellus [19]) |
| --- | --- | --- | --- | --- | --- | --- | --- | --- | --- | --- | --- | --- | --- | --- | --- | --- | --- | --- | --- |
| CCCCCOC(C)c1c(C)c2cc3nc(c4c5[nH]c(cc6nc(cc1[nH]2)C(C)=C6CC)c(C)c5C(=O)C4)[C@@H](CCC(=O)NCC(=O)CCC(=O)O)[C@@H]3C (some centres undefined) | 10.4 | 2.61 | 660 to 670 nm | 661 to 669 nm | 0.0353 s⁻¹ | Active | 1040 nM | 100 nM | 0 g | 1.76 | – | – | – | – | – | – | – | – | – |
| CCCOCCOC(C)c1c(C)c2cc3nc(c4c5[nH]c(cc6nc(cc1[nH]2)C(C)=C6CC)c(C)c5C(=O)C4)[C@@H](CCC(=O)NCC(=O)CCC(=O)O)[C@@H]3C (some centres undefined) | 3.42 | 2.22 | 660 to 670 nm | 661 to 669 nm | 0.0329 s⁻¹ | Active | 4000 nM | 1170 nM | 0.1154 g | 1.65 | – | – | – | – | – | – | – | – | – |
| CCCCCCOC(C)c1c(C)c2cc3nc(c4c5[nH]c(cc6nc(cc1[nH]2)C(C)=C6CC)c(C)c5C(=O)C4)[C@@H](CCC(=O)NCC(=O)CCC(=O)O)[C@@H]3C (some centres undefined) | 12.6 | 2.67 | 660 to 670 nm | 661 to 669 nm | 0.0363 s⁻¹ | Active | 1010 nM | 80 nM | 0 g | 1.81 | – | – | – | – | – | – | – | – | – |
| CCC1=C(C)c2cc3[nH]c(cc4nc(c5c6[nH]c(cc1n2)c(C)c6C(=O)C5)[C@@H](CCC(=O)NCC(=O)CCC(=O)O)[C@@H]4C)c(C)c3C(C)OCCOC (some centres undefined) | 7.43 | 1.82 | 660 to 670 nm | 661 to 669 nm | 0.0162 s⁻¹ | Active | 5650 nM | 760 nM | 0.2431 g | 0.81 | – | – | – | – | – | – | – | – | – |
| CCOC(C)c1c(C)c2cc3nc(c4c5[nH]c(cc6nc(cc1[nH]2)C(C)=C6CC)c(C)c5C(=O)C4)[C@@H](CCC(=O)NCC(=O)CCC(=O)O)[C@@H]3C (some centres undefined) | 4.74 | 2.16 | 660 to 670 nm | 661 to 669 nm | 0.0161 s⁻¹ | Active | 3270 nM | 690 nM | 0.0527 g | 0.805 | – | – | – | – | – | – | – | – | – |
| CCCOC(C)c1c(C)c2cc3nc(c4c5[nH]c(cc6nc(cc1[nH]2)C(C)=C6CC)c(C)c5C(=O)C4)[C@@H](CCC(=O)NCC(=O)CCC(=O)O)[C@@H]3C (some centres undefined) | 5.32 | 2.34 | 660 to 670 nm | 661 to 669 nm | 0.018 s⁻¹ | Active | 2660 nM | 500 nM | 0.0495 g | 0.9 | – | – | – | – | – | – | – | – | – |
| CCC1=C(C)c2cc3[nH]c(cc4nc(c5c6[nH]c(cc1n2)c(C)c6C(=O)C5)[C@@H](CCC(=O)NCC(=O)CCC(=O)O)[C@@H]4C)c(C)c3C(C)OC (some centres undefined) | 4.54 | 1.91 | 660 to 670 nm | 661 to 669 nm | 0.0195 s⁻¹ | Active | 2680 nM | 590 nM | 0.1265 g | 0.975 | – | – | – | – | – | – | – | – | – |
| C=Cc1c(C)c2cc3nc(c4c5[nH]c(cc6nc(cc1[nH]2)C(C)=C6CC)c(C)c5C(=O)C4)[C@@H](CCC(=O)O)[C@@H]3C [PYROPHEOPHORBIDE A] | – | 3.77 | Active | 661 to 669 nm | 0.0081 s⁻¹ | – | – | – | – | 0.405 | Non-Toxic | 13.3 mg | 13.2 mg | 12.7 mg | 13.1 mg | Non-Toxic | 57.2 mg | 59.2 mg | 100.3 mg |
